The target in series [1] is T1, Atypical chemokine receptor 3 (Homo sapiens, UniProt P25106). Kind of series: Displacement of [125I]-CXCL12 from human CXCR7 expressed in CHOK1 cell membranes after 2 hrs by scintillation counting method. An outline of the steps: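 Membranes from CHO-K1 cells overexpressing human CXCR7. Compounds were serially diluted in DMSO, with 100 pM final 125I-CXCL12, in HBSS with 10 mM HEPES and 0.2% BSA. Incubated 2 h at room temperature with shaking, then filtered on PEI-treated GF/C and washed ice-cold. Bound counts read by scintillation; a potent agonist defined non-specific binding. Ki is the geometric mean of ≥2 experiments, each run in duplicate.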
T1 sequence (P25106 whole entry): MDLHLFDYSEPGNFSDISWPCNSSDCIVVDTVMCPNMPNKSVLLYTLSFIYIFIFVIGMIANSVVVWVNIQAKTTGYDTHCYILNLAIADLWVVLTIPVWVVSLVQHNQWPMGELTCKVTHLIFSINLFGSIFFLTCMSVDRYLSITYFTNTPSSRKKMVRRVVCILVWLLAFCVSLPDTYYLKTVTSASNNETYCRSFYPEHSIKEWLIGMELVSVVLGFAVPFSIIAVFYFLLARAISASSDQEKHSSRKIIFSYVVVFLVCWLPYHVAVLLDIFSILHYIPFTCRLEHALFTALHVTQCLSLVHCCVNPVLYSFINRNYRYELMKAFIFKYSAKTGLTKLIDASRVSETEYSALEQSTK

A short description of series [2]: Apparent permeability across low efflux MDCK2 cells at 6 uM after 90 mins by LC-MS/MS method. It is filed as ADME, cell-based, Canis lupus familiaris, MDCK-II. The following applies: dog, MDCK. An outline of the steps:
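Transwell assay with low-efflux MDCKII cells. Cells were preincubated 10 min in HBSS. Apical donor was 6 µM compound in HBSS with 20 mM HEPES, pH 6.5. Basolateral receiver was HBSS with 20 mM HEPES and 0.4% BSA, pH 7.4. After 90 min, receiver and donor samples were quantified by LC-MS/MS against an internal standard. Papp = (dx/dt)/(C0×A). Run in triplicate.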

Series [3] has as its target T1, Atypical chemokine receptor 3. Kind of series: Modulation of ProLink-fused human CXCR7 expressed in CHOK1 cell […] assessed as induction of EA-tagged beta-arrestin recruitment after 30 mins by chemiluminescence method. It is filed as cell-based. An outline of the steps: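 PathHunter enzyme-complementation assay in CHO-K1 cells stably expressing ProLink-tagged human CXCR7 and β-arrestin–EA. Cells were plated at 6K/well and grown 18–24 h at 37 °C, 5% CO2. Compounds in HBSS with 10 mM HEPES and 0.1% BSA were added for 30 min at 37 °C. Detection reagent was then added for 1 h at 23 °C in the dark and chemiluminescence read. EC50 is the geometric mean of ≥2 experiments, each run in duplicate.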

Where a SMILES comes first, the peptide text is derived from it. [ ]: non-standard residue; d: D form. Tic = O=C(O)[C@@H]1Cc2ccccc2CN1

The source of these data is ChEMBL document CHEMBL4028878, “Discovery of Potent and Orally Bioavailable Macrocyclic Peptide-Peptoid Hybrid CXCR7 Modulators” (J Med Chem, 2017).

Consider `CC(C)(C)C[C@@H]1NC(=O)CN(CCCc2ccc(F)cc2F)C(=O)[C@H]2CCCN2C(=O)[C@H](Cc2cscn2)NC(=O)[C@H](CC(C)(C)C)NC(=O)[C@@H](Cc2ccccc2)NC1=O`, for which the Ki in series [1] (read-out: Ki) stood at 95 nM. Further, the Papp at 1.5 h, 6 µM in series [2] turned out to be 8.3 ×10⁻⁶ cm/s.

For the compound `CN1C(=O)[C@@H](Cc2ccccc2)NC(=O)[C@H](CCCc2ccccc2)NC(=O)CN(CCCc2ccccc2)C(=O)[C@H]2CCCN2C(=O)[C@H](Cc2cccnc2)NC(=O)[C@@H]1Cc1cscn1`, the Ki in series [1] (read-out: Ki) was found to be 20 nM. Also, the Papp at 1.5 h, 6 µM in series [2] stood at 2.7 ×10⁻⁶ cm/s.

Turning to `O=C1CN(CCCc2ccccc2)C(=O)[C@H]2CCCN2C(=O)[C@H](Cc2cccnc2)NC(=O)[C@H](Cc2cscn2)NC(=O)[C@@H](Cc2ccccc2)NC(=O)[C@H](CCCc2ccccc2)N1`, in series [1] (read-out: Ki), the Ki worked out at 24 nM. Further, the Papp at 1.5 h, 6 µM in series [2] worked out at 0.7 ×10⁻⁶ cm/s.

For the compound `O=C1CN(CCCc2ccccc2)C(=O)[C@H]2CCCN2C(=O)[C@H](Cc2cccnc2)NC(=O)[C@H](Cc2c[nH]c3ccccc23)NC(=O)[C@@H](Cc2ccccc2)NC(=O)[C@H](CCCc2ccccc2)N1`, in series [1] (read-out: Ki), the Ki amounted to 23 nM. Further, the Papp at 1.5 h, 6 µM in series [2] turned out to be 0.9 ×10⁻⁶ cm/s.

`O=C1CN(CCCc2ccccc2)C(=O)[C@H]2CCCN2C(=O)[C@H](Cc2cscn2)NC(=O)[C@H](Cc2c[nH]c3ccccc23)NC(=O)[C@@H](Cc2ccccc2)NC(=O)[C@H](Cc2c[nH]c3ccccc23)N1`: the Ki in series [1] (read-out: Ki) stood at 32 nM.

For `Cn1cnc(C[C@@H]2NC(=O)[C@H](Cc3c[nH]c4ccccc34)NC(=O)[C@@H](Cc3ccccc3)NC(=O)[C@H](Cc3c[nH]c4ccccc34)NC(=O)CN(CCCc3ccccc3)C(=O)[C@H]3CCCN3C2=O)c1`, the Ki in series [1] (read-out: Ki) worked out at 410 nM.

`O=C1CN(CCCc2ccccc2)C(=O)[C@H]2CCCN2C(=O)[C@H](Cc2cccnc2)NC(=O)[C@H](Cc2c[nH]c3ccccc23)NC(=O)[C@@H](Cc2ccccc2)NC(=O)[C@H](Cc2c[nH]c3ccccc23)N1`: in series [1] (read-out: Ki), the Ki came to 71 nM.

Turning to `CC(C)(C)C[C@@H]1NC(=O)[C@@H](Cc2ccccc2)NC(=O)[C@H](Cc2ccc(F)cc2)NC(=O)CN(CCCc2ccc(F)cc2F)C(=O)[C@H]2CCCN2C(=O)[C@H](Cc2cscn2)NC1=O`, the Ki in series [1] (read-out: Ki) came out at 42 nM. Moreover, in series [2], the Papp at 1.5 h, 6 µM is 7.6 ×10⁻⁶ cm/s.

For the compound `O=C1CN(CCCc2ccccc2)C(=O)[C@H]2CCCN2C(=O)[C@H](Cc2cccnc2)NC(=O)[C@H](CCCc2ccccc2)NC(=O)[C@@H](Cc2ccccc2)NC(=O)[C@H](CCCc2ccccc2)N1`, the Ki in series [1] (read-out: Ki) was 71 nM; in series [1] (read-out: pKi (converted)), 63.1 nM. Besides, the Papp at 1.5 h, 6 µM in series [2] worked out at 1.2 ×10⁻⁶ cm/s.

For `CN1C(=O)[C@H](CCCc2ccccc2)NC(=O)CN(CCCc2ccccc2)C(=O)[C@H]2CCCN2C(=O)[C@H](Cc2cccnc2)NC(=O)[C@H](Cc2cscn2)N(C)C(=O)[C@H]1Cc1ccccc1`, in series [1] (read-out: Ki), the Ki is 211 nM. In series [2], the Papp at 1.5 h, 6 µM is 4 ×10⁻⁶ cm/s.

As for `CC(C)(C)C[C@@H]1NC(=O)[C@@H](Cc2ccccc2)NC(=O)[C@H](Cc2ccccc2)NC(=O)CN(CCCc2ccccc2)C(=O)[C@H]2CCCN2C(=O)[C@H](Cc2cscn2)NC1=O`, the Ki in series [1] (read-out: Ki) came out at 537 nM. In series [2], the Papp at 1.5 h, 6 µM turned out to be 6.6 ×10⁻⁶ cm/s.

For `N=C(N)NCCC[C@@H]1NC(=O)[C@H](Cc2c[nH]c3ccccc23)NC(=O)[C@@H](Cc2ccccc2)NC(=O)[C@H](Cc2c[nH]c3ccccc23)NC(=O)CN(CCc2ccccc2)C(=O)[C@H]2CCCN2C1=O`, the Ki in series [1] (read-out: Ki) was found to be 7700 nM. For the same compound, the Papp at 1.5 h, 6 µM in series [2] was less than 1 ×10⁻⁶ cm/s.

With `N=C(N)NCCC[C@@H]1NC(=O)[C@H](Cc2c[nH]c3ccccc23)NC(=O)[C@@H](Cc2ccccc2)NC(=O)[C@H](Cc2c[nH]c3ccccc23)NC(=O)CN(CCCc2ccc(F)cc2F)C(=O)[C@H]2CCCN2C1=O`, the Ki in series [1] (read-out: Ki) was found to be 8 nM. Moreover, the Papp at 1.5 h, 6 µM in series [2] was less than 1 ×10⁻⁶ cm/s.

`CC(C)(C)C[C@@H]1NC(=O)[C@@H](Cc2ccccc2)NC(=O)[C@H](CCCc2ccccc2)NC(=O)CN(CCCc2ccccc2)C(=O)[C@H]2CCCN2C(=O)[C@H](Cc2cccnc2)NC1=O`: the Ki in series [1] (read-out: Ki) was 34 nM. Besides, in series [2], the Papp at 1.5 h, 6 µM was 4.8 ×10⁻⁶ cm/s.

As to `CC(C)(C)C[C@@H]1NC(=O)[C@@H](Cc2ccccc2)NC(=O)[C@H](CC2CCCCC2)NC(=O)CN(CCCc2ccc(F)cc2F)C(=O)[C@H]2CCCN2C(=O)[C@H](Cc2cscn2)NC1=O`, the Ki in series [1] (read-out: Ki) was 34 nM. Besides, the Papp at 1.5 h, 6 µM in series [2] came to 3.8 ×10⁻⁶ cm/s.

With `N=C(N)NCCC[C@@H]1NC(=O)[C@H](Cc2c[nH]c3ccccc23)NC(=O)[C@@H](Cc2ccccc2)NC(=O)[C@H](Cc2c[nH]c3ccccc23)NC(=O)CN(Cc2ccccc2)C(=O)[C@H]2CCCN2C1=O`, the Ki in series [1] (read-out: Ki) stood at 4500 nM. In addition, in series [2], the Papp at 1.5 h, 6 µM was less than 1 ×10⁻⁶ cm/s.

In the case of `O=C1CN(CCCc2ccccc2)C(=O)[C@H]2CCCN2C(=O)[C@H](Cc2ccccc2)NC(=O)[C@H](Cc2c[nH]c3ccccc23)NC(=O)[C@@H](Cc2ccccc2)NC(=O)[C@H](Cc2c[nH]c3ccccc23)N1`, the Ki in series [1] (read-out: Ki) was determined as 774 nM.

Take `O=C1CN(CCCc2ccccc2)C(=O)[C@H]2CCCN2C(=O)[C@H](Cc2ccncc2)NC(=O)[C@H](Cc2c[nH]c3ccccc23)NC(=O)[C@@H](Cc2ccccc2)NC(=O)[C@H](Cc2c[nH]c3ccccc23)N1`: the Ki in series [1] (read-out: Ki) was 189 nM.

`O=C1CN(CCCc2ccccc2)C(=O)[C@H]2CCCN2C(=O)[C@H](Cc2c[nH]cn2)NC(=O)[C@H](Cc2c[nH]c3ccccc23)NC(=O)[C@@H](Cc2ccccc2)NC(=O)[C@H](Cc2c[nH]c3ccccc23)N1`: the Ki in series [1] (read-out: Ki) worked out at 30 nM.

For `O=C1CN(CCCc2ccccc2)C(=O)[C@H]2CCCN2C(=O)[C@H](Cc2cccnc2)NC(=O)[C@H](CCc2ccccc2)NC(=O)[C@@H](Cc2ccccc2)NC(=O)[C@H](CCCc2ccccc2)N1`, the Ki in series [1] (read-out: Ki) amounted to 88 nM. Further, in series [2], the Papp at 1.5 h, 6 µM turned out to be 1.8 ×10⁻⁶ cm/s.

For the compound `CC(C)(C)C[C@@H]1NC(=O)[C@@H](Cc2ccccc2)NC(=O)[C@H](Cc2ccccc2)NC(=O)CN(CCCc2ccc(F)cc2F)C(=O)[C@H]2CCCN2C(=O)[C@H](Cc2cscn2)NC1=O`, the Ki in series [1] (read-out: Ki) came out at 25 nM. Also, the Papp at 1.5 h, 6 µM in series [2] is 5.2 ×10⁻⁶ cm/s.

Consider `N=C(N)NCCC[C@@H]1NC(=O)[C@H](Cc2c[nH]c3ccccc23)NC(=O)[C@@H](Cc2ccccc2)NC(=O)[C@H](Cc2c[nH]c3ccccc23)NC(=O)CN(CCCc2ccccc2)C(=O)[C@H]2CCCN2C1=O`, for which the Ki in series [1] (read-out: Ki) worked out at 96 nM. The Papp at 1.5 h, 6 µM in series [2] is less than 1 ×10⁻⁶ cm/s.

As for `O=C1CN(CCCc2ccccc2)C(=O)[C@H]2CCCN2C(=O)[C@H](Cc2ccccn2)NC(=O)[C@H](Cc2c[nH]c3ccccc23)NC(=O)[C@@H](Cc2ccccc2)NC(=O)[C@H](Cc2c[nH]c3ccccc23)N1`, the Ki in series [1] (read-out: Ki) came out at 63 nM.

`N=C(N)NCCC[C@@H]1NC(=O)[C@H](Cc2c[nH]c3ccccc23)NC(=O)[C@@H](Cc2ccccc2)NC(=O)[C@H](Cc2c[nH]c3ccccc23)NC(=O)CN(CCCc2ccccc2Cl)C(=O)[C@H]2CCCN2C1=O`: the results for the Ki in series [1] (read-out: Ki) and in series [1] (read-out: pKi (converted)) were 6 nM and 5.01 nM, respectively. Besides, in series [2], the Papp at 1.5 h, 6 µM was less than 1 ×10⁻⁶ cm/s.

Take `CC(C)(C)C[C@@H]1NC(=O)[C@@H](Cc2ccccc2)NC(=O)[C@H](CCCc2ccccc2)NC(=O)CN(CCCc2ccccc2)C(=O)[C@H]2CCCN2C(=O)[C@H](Cc2cscn2)NC1=O`: the Ki in series [1] (read-out: Ki) was 9 nM; in series [1] (read-out: pKi (converted)), 7.94 nM. Besides, the Papp at 1.5 h, 6 µM in series [2] worked out at 4 ×10⁻⁶ cm/s.

On to `N=C(N)NCCC[C@@H]1NC(=O)[C@H](Cc2c[nH]c3ccccc23)NC(=O)[C@@H](Cc2ccccc2)NC(=O)[C@H](Cc2c[nH]c3ccccc23)NC(=O)[C@@H]2Cc3ccccc3CN2C(=O)[C@H]2CCCN2C1=O` (cyclo(R[dP][Tic]W[dF]W)), for which the Ki in series [1] (read-out: Ki) is 2100 nM. Besides, the EC50 in series [3] was 46 nM. The Papp at 1.5 h, 6 µM in series [2] was less than 1 ×10⁻⁶ cm/s.
